The source made the active and inactive calls. The calls are words filed in the database; no cut-off is given here.
Experiments:
[1] = test system: Brassica juncea; test: Stress inducing elicitor activity in Brassica juncea cv. Cutlass; format: functional, organism-based
Summary of the method: (§1)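 Test solutions applied to leaves of whole plants. Plants were grown in a growth chamber at 24 ± 2 °C on a 16 h light / 8 h dark cycle. Treated plants were incubated in a growth cabinet. Control leaves received MeOH/H2O (1:1). Elicitation was scored by HPLC-DAD of leaf extracts as phytoalexins absent from control plants. Assays were run in triplicate, at least twice.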

[2] = test system: Brassica napus; test: Stress inducing elicitor activity in Brassica napus cv. Wester; format: functional, organism-based; summary of the method: as §1
[3] = test system: Brassica juncea; test: Stress inducing elicitor activity in Brassica juncea cv. Cutlass assessed as induction of phytoalexins production; format: functional, organism-based; summary of the method: as §1
[4] = test system: Brassica napus; test: Stress inducing elicitor activity in Brassica napus cv. Wester assessed as induction of phytoalexins production; format: functional, organism-based; summary of the method: as §1
[5] = test system: Brassica juncea; test: Induction necrosis on leaves of Brassica juncea cv. Cutlass at 0.5 mM; format: functional, organism-based
[6] = test system: Brassica napus; test: Induction necrosis on leaves of Brassica napus cv. Wester at 0.5 mM; format: functional, organism-based
[7] = test system: Brassica napus; test: Stress inducing elicitor activity in Brassica napus cv. Wester assessed as induction of spirobrassinin production at 1 mM; format: functional, organism-based
Summary of the method: (§2)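 Test solutions applied to leaves of whole plants (B. juncea cv. Cutlass, B. napus cv. Westar) grown in a growth chamber at 24 ± 2 °C with 16 h light / 8 h dark; plants then incubated in a growth cabinet. Leaf extracts analysed by HPLC-DAD for phytoalexins and indolyl stress metabolites against controls treated with MeOH/H2O (1:1). Run in triplicate, at least twice.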

[8] = test system: Brassica napus; test: Stress inducing elicitor activity in Brassica napus cv. Wester assessed as increase in indolyl-3-acetonitrile levels relative to control; format: functional; summary of the method: as §2
[9] = test system: Brassica juncea; test: Stress inducing elicitor activity in Brassica juncea cv. Cutlass as induction of spirobrassinin production at 1 mM; format: functional, organism-based; summary of the method: as §1
[10] = test system: Brassica juncea; test: Stress inducing elicitor activity in Brassica juncea cv. Cutlass assessed as increase in indolyl-3-acetonitrile levels relative to control; format: functional; summary of the method: as §2
[11] = test system: Brassica napus; test: Stress inducing elicitor activity in Brassica napus cv. Wester assessed as increase in 1-methoxyindolyl-3-acetonitrile levels relative to control; format: functional; summary of the method: as §2
[12] = test system: Brassica juncea; test: Stress inducing elicitor activity in Brassica juncea cv. Cutlass assessed as increase in 1-methoxyindolyl-3-acetonitrile levels relative to control; format: functional; summary of the method: as §2
[13] = test system: Brassica juncea; test: Stress inducing elicitor activity in Brassica juncea cv. Cutlass assessed as induction of brassilexin production at 1 mM; format: functional, organism-based; summary of the method: as §2
[14] = test system: Brassica juncea; test: Stress inducing elicitor activity in Brassica juncea cv. Cutlass assessed as induction of cyclobrassinin production at 1 mM; format: functional, organism-based; summary of the method: as §2
[15] = test system: Brassica juncea; test: Stress inducing elicitor activity in Brassica juncea cv. Cutlass assessed as induction of rutalexin production at 1 mM; format: functional, organism-based; summary of the method: as §2
[16] = test system: Brassica juncea; test: Stress inducing elicitor activity in Brassica juncea cv. Cutlass assessed as induction of spirobrassinin production at 1 mM; format: functional, organism-based; summary of the method: as §2
[17] = test system: Brassica juncea; test: Stress inducing elicitor activity in Brassica juncea cv. Cutlass assessed as induction of brassilexin production at 0.5 mM; format: functional, organism-based; summary of the method: as §2
[18] = test system: Brassica juncea; test: Stress inducing elicitor activity in Brassica juncea cv. Cutlass assessed as induction of cyclobrassinin production at 0.5 mM; format: functional, organism-based; summary of the method: as §2
[19] = test system: Brassica juncea; test: Stress inducing elicitor activity in Brassica juncea cv. Cutlass assessed as induction of rutalexin production at 0.5 mM; format: functional, organism-based; summary of the method: as §2
[20] = test system: Brassica juncea; test: Stress inducing elicitor activity in Brassica juncea cv. Cutlass assessed as induction of spirobrassinin production at 0.5 mM; format: functional, organism-based; summary of the method: as §2
[21] = test system: Brassica napus; test: Stress inducing elicitor activity in Brassica napus cv. Wester assessed as induction of spirobrassinin production at 0.5 mM; format: functional, organism-based; summary of the method: as §2

CC(=O)O[C@H]1[C@]2(O)C[C@]34SSS[C@](CO)(C(=O)N3[C@@H]2C[C@]12O[C@H](C)C(C)(C)C2=O)N(C)C4=O
Activity [1]: inactive | Activity [2]: inactive

CC(C)=CCOc1ccc(C[C@@H]2NC(=O)[C@H](CO)NC2=O)cc1
Activity [3]: inactive | Activity [4]: inactive

CC(=O)O[C@H]1[C@]2(O)C[C@]34SSSS[C@](CO)(C(=O)N3[C@@H]2C[C@]12O[C@H](C)C(C)(C)C2=O)N(C)C4=O
Activity [1]: inactive | Activity [2]: inactive

CC(=O)O[C@H]1[C@]2(O)C[C@]34S[C@](CO)(C(=O)N3[C@@H]2C[C@]12O[C@H](C)C(C)(C)C2=O)N(C)C4=O
Activity [5]: Active | Activity [6]: Active | Activity [1]: inactive | Activity [2]: inactive

C/C=C1/NC(=O)[C@H](C(C)C)NC(=O)[C@@H](CC(C)C)NC(=O)[C@H](CC(C)C)OC(=O)[C@H](Cc2ccccc2)OC1=O
Activity [3]: inactive | Activity [4]: inactive

C[C@H]1O[C@]2(C[C@H]3N4C(=O)[C@@]5(CO)SS[C@]4(C[C@@]3(O)[C@@H]2O)C(=O)N5C)C(=O)C1(C)C [DEACETYLSIRODESMIN PL]
Activity [7]: Active | fold change (FC) [8]: 8 | Activity [9]: Active | fold change (FC) [10]: 8 | fold change (FC) [11]: 8 | fold change (FC) [12]: 8 | Activity [5]: Active | Activity [6]: Active

CC(=O)O[C@H]1[C@]2(O)C[C@]34SS[C@](CO)(C(=O)N3[C@@H]2C[C@]12O[C@H](C)C(C)(C)C2=O)N(C)C4=O [SIRODESMIN PL]
Activity [13]: Active | Activity [14]: Active | Activity [15]: Active | Activity [16]: Active | Activity [7]: Active | Activity [17]: Active | Activity [18]: Active | Activity [19]: Active | Activity [20]: Active | Activity [21]: Active | fold change (FC) [8]: 8 | fold change (FC) [10]: 8 | fold change (FC) [11]: 8 | fold change (FC) [12]: 8 | Activity [5]: Active | Activity [6]: Active

Reference: ChEMBL document CHEMBL1139423, “Stress-driven discovery of metabolites from the phytopathogenic fungus Leptosphaeria maculans: structure and activity of leptomaculins A-E” (2008)
